Results taken from ChEMBL document CHEMBL4393721 (Eur J Med Chem, 2019).
Activity calls are given as the source filed them. No cut-off for these calls is given here.

Tests used:
[1] = molecular target: T1, Nuclear receptor subfamily 4immunitygroup A member 1 (Homo sapiens, UniProt P22736); assay: Binding affinity to recombinant human N-terminal His-tagged Nur77 LBD (367 to 598 residues) expressed in Escherichia coli BL21(DE3) incubated for 30 secs by fluorescence quenching assay
HepG2 [2] = assay: Antiinflammatory activity in human HepG2 cells assessed as inhibition of TNFalpha-induced IkappaBalpha degradation at 2 uM pretreated for 1 hr followed by TNFalpha addition and measured after 30 mins by Western blot analysis; assay type: functional, cell-based
Summary of the method: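 HepG2 cells grown in DMEM with 10% FBS were exposed to compound for 1 hr and to TNFα (20 ng/mL) for 30 min. Lysates were run on 10% SDS-PAGE and immunoblotted for IκBα with ECL detection. Band grey values were quantified by densitometry. Data are mean ± SEM of three independent experiments.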

[3] = Induction of apoptosis in TNFalpha-treated human HepG2 cells assessed as normal cells at 2 uM incubated for 10 hrs by FITC Annexin V and propidium iodide staining based flow cytometric analysis (reference value: 88.37%); assay type: cell-based; conditions: read-out: Activity
Summary of the method: (§1)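 HepG2 cells grown in DMEM with 10% FBS were treated for 10 hr with compound (2 μM) plus TNFα (20 ng/mL). Cells were collected in binding buffer, stained with FITC-Annexin V and propidium iodide at room temperature, and analysed by flow cytometry. Quadrants as labelled: UL necrotic, UR viable apoptotic, LR non-viable apoptotic, LL normal.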

[4] = molecular target: T1, Nuclear receptor subfamily 4immunitygroup A member 1; assay: Binding affinity to GFP-Nur77 (unknown origin) expressed in human HepG2 cells cotransfected with mCherry-p62/SQSTM1 assessed as co-localization with p62/SQSTM1 in cytoplasm in presence of TNFalpha by DAPI staining based confocal microscopic analysis; assay type: cell-based
Summary of the method: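 HepG2 cells were transfected with GFP-Nur77 and mCherry-p62/SQSTM1, then treated with TNFα plus compound. Cells were fixed in paraformaldehyde, with nuclei counterstained by DAPI (1:10000). Nur77–p62 colocalization was imaged by fluorescence or LSM-510 confocal microscopy.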

[5] = molecular target: T1, Nuclear receptor subfamily 4immunitygroup A member 1; assay: Binding affinity to Myc-Nur77 (unknown origin) expressed in human HepG2 cells co-transfected with Flag tagged TRAF2 assessed as effect on protein interaction with TRAF2 at 2 uM incubated for 1 hr in presence of TNFalpha by co-immunoprecipitation assay; assay type: cell-based
Summary of the method: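 HepG2 cells were transfected with Myc-Nur77 and Flag-TRAF2, then treated for 1 hr with compound (2 μM) plus TNFα (20 ng/mL). Lysis buffer was 10 mM Tris pH 7.4, 150 mM NaCl, 1% Triton X-100, 5 mM EDTA and protease inhibitors. Lysate was incubated with 1 μg antibody for 2 hr at 4 °C, pulled down with protein A/G sepharose, washed, and read by Western blot.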

HepG2 [6] = assay: Induction of apoptosis in TNFalpha-treated human HepG2 cells assessed as PARP cleavage at 2 uM incubated for 10 hrs by Western blot analysis; assay type: cell-based; conditions: hepg2, 10 h
HepG2 [7] = assay: Induction of apoptosis in TNFalpha-treated human HepG2 cells assessed as non-viable apoptotic cells at 2 uM incubated for 10 hrs by FITC Annexin V and propidium iodide staining based flow cytometric analysis (reference value: 6.65%); assay type: cell-based; conditions: hepg2, 10 h; summary of the method: as §1
HepG2 [8] = assay: Induction of apoptosis in TNFalpha-treated human HepG2 cells assessed as viable apoptotic cells at 2 uM incubated for 10 hrs by FITC Annexin V and propidium iodide staining based flow cytometric analysis (reference value: 3.69%); assay type: cell-based; conditions: hepg2, 10 h; summary of the method: as §1
HepG2 [9] = assay: Induction of apoptosis in TNFalpha-treated human HepG2 cells assessed as necrotic cells at 2 uM incubated for 10 hrs by FITC Annexin V and propidium iodide staining based flow cytometric analysis (reference value: 1.29%); assay type: cell-based; conditions: hepg2, 10 h; summary of the method: as §1
[10] = Toxicity in zebrafish embryo AB assessed as mortality at 0.5 uM incubated for 24 hrs; set-up: species or system Danio rerio; conditions: in vivo
Summary of the method: (§2)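 Wild-type AB zebrafish embryos (20 per condition), collected within 0.5 h of spawning, were exposed from 2 hpf to 0.5, 1 or 1.25 µM compound in fish water, with 0.1% DMSO as control. Embryos were observed and imaged every 24 h. Mortality was scored at 24 and 72 hpf and malformation rate at 72 hpf.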

[11] = Toxicity in zebrafish embryo AB assessed as mortality at 0.5 uM incubated for 72 hrs; set-up: species or system Danio rerio; conditions: in vivo; summary of the method: as §2
[12] = Toxicity in zebrafish embryo AB assessed as mortality at 0.125 uM incubated for 24 hrs; set-up: species or system Danio rerio; conditions: in vivo
[13] = Toxicity in zebrafish embryo AB assessed as induction of malformation at 0.5 to 1.25 uM incubated for 24 to 72 hrs; set-up: species or system Danio rerio; conditions: in vivo; summary of the method: as §2
[14] = Toxicity in zebrafish embryo AB assessed as mortality at 0.5 uM incubated for 72 hrs relative to control; set-up: species or system Danio rerio; conditions: in vivo, read-out: Activity; summary of the method: as §2
[15] = Toxicity in zebrafish embryo AB assessed as mortality at 0.125 uM incubated for 24 hrs relative to control; set-up: species or system Danio rerio; conditions: in vivo, read-out: Activity

T1 sequence (P22736 whole entry, the tested form may be a part): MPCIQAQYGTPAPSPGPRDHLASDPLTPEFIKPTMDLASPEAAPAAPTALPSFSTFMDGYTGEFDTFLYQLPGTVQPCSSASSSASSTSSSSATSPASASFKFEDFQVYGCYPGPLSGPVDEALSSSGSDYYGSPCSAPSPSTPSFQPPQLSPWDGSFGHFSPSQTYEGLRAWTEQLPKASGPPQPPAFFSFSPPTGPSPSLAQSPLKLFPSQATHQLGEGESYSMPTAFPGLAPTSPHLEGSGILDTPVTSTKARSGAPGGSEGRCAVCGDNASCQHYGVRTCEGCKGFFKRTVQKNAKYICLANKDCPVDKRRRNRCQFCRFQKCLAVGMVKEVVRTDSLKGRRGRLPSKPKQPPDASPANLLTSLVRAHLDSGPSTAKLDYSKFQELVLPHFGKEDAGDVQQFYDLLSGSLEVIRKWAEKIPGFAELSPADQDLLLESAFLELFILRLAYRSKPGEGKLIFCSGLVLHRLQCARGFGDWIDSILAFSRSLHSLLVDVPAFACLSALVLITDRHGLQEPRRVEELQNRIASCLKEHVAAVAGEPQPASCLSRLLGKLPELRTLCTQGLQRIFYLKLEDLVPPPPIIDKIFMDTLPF

Row | Compound | Kd ([1]; read-out: Kd) [nM] | inhibition (HepG2 [2]) | Kd [1] | other results
1 | COC(=O)[C@]1(C)CC[C@]2(C)CC[C@]3(C)C4=CC=C5C(=CC(=O)C(OC)=C5C)[C@]4(C)CC[C@@]3(C)[C@@H]2C1 | 2940 | inactive | – | –
2 | CCOC(=O)[C@]1(C)CC[C@]2(C)CC[C@]3(C)C4=CC=C5C(=CC(=O)C(O)=C5C)[C@]4(C)CC[C@@]3(C)[C@@H]2C1 | 220 | Active | – | –
3 | COC(=O)[C@]1(C)CC[C@]2(C)CC[C@]3(C)C4=CCc5c(cc(OC)c(O)c5C)[C@]4(C)CC[C@@]3(C)[C@@H]2C1 | – | inactive | Not Active | –
4 | COc1cc2c(c(C)c1O)CC=C1[C@@]2(C)CC[C@@]2(C)[C@@H]3C[C@](C)(C(=O)O)CC[C@]3(C)CC[C@]12C | – | inactive | Not Active | –
5 | COc1c(O)cc2c(c1C)CC=C1[C@@]2(C)CC[C@@]2(C)[C@@H]3C[C@](C)(C(=O)O)CC[C@]3(C)CC[C@]12C | – | inactive | Not Active | –
6 | COC(=O)[C@]1(C)CC[C@]2(C)CC[C@]3(C)C4=CC=C5C(=CC(=O)C(OCC(F)F)=C5C)[C@]4(C)CC[C@@]3(C)[C@@H]2C1 | 3300 | inactive | – | –
7 | COc1cc2c(c(C)c1OC)CC=C1[C@@]2(C)CC[C@@]2(C)[C@@H]3C[C@](C)(C(=O)O)CC[C@]3(C)CC[C@]12C | – | inactive | Not Active | –
8 | Cc1c(O)c(O)cc2c1[C@H](C[N+](=O)[O-])C=C1[C@@]2(C)CC[C@@]2(C)[C@@H]3C[C@](C)(C(=O)O)CC[C@]3(C)CC[C@]12C | 5560 | inactive | – | –
9 | Cc1c(O)c(O)cc2c1C(=O)C=C1[C@@]2(C)CC[C@@]2(C)[C@@H]3C[C@](C)(C(=O)O)CC[C@]3(C)CC[C@]12C | 2690 | inactive | – | –
10 | COC(=O)[C@]1(C)CC[C@]2(C)CC[C@]3(C)C4=CCc5c(cc(OC)c(OC)c5C)[C@]4(C)CC[C@@]3(C)[C@@H]2C1 | – | inactive | Not Active | –
11 | Cc1c(O)c(O)cc2c1[C@H](c1cc[nH]c1)C=C1[C@@]2(C)CC[C@@]2(C)[C@@H]3C[C@](C)(C(=O)O)CC[C@]3(C)CC[C@]12C | – | inactive | Not Active | –
12 | CCNC(=O)[C@]1(C)CC[C@]2(C)CC[C@]3(C)C4=CC=C5C(=CC(=O)C(O)=C5C)[C@]4(C)CC[C@@]3(C)[C@@H]2C1 | 830 | Active | – | viability at 10 h, 2 µM [3]: 53.7%; Activity [4]: Active; Activity [5]: Active; Activity (HepG2 [6]): Toxic; Activity (HepG2 [7]): 24%; Activity (HepG2 [8]): 18.35%; Activity (HepG2 [9]): 3.92%
13 | Cc1c(O)c(O)cc2c1[C@H](CN)C=C1[C@@]2(C)CC[C@@]2(C)[C@@H]3C[C@](C)(C(=O)O)CC[C@]3(C)CC[C@]12C | – | inactive | Not Active | –
14 | CCOC1=C(C)C2=CC=C3[C@@](C)(CC[C@@]4(C)[C@@H]5C[C@](C)(C(=O)OC)CC[C@]5(C)CC[C@]34C)C2=CC1=O | 4130 | inactive | – | –
15 | CC1=C(O)C(=O)C=C2C1=CC=C1[C@@]2(C)CC[C@@]2(C)[C@@H]3C[C@](C)(C(=O)OC(C)C)CC[C@]3(C)CC[C@]12C | 520 | Active | – | –
16 | CC(=O)C[C@@H]1C=C2[C@@](C)(CC[C@@]3(C)[C@@H]4C[C@](C)(C(=O)O)CC[C@]4(C)CC[C@]23C)c2cc(O)c(O)c(C)c21 | 3800 | inactive | – | –
17 | COP(=O)(OC)[C@@H]1C=C2[C@@](C)(CC[C@@]3(C)[C@@H]4C[C@](C)(C(=O)O)CC[C@]4(C)CC[C@]23C)c2cc(O)c(O)c(C)c21 | – | inactive | Not Active | –
18 | Cc1c(O)c(O)cc2c1CC=C1[C@@]2(C)CC[C@@]2(C)[C@@H]3C[C@](C)(C(=O)O)CC[C@]3(C)CC[C@]12C [DIHYDROCELASTROL] | 870 | Active | – | viability at 10 h, 2 µM [3]: 85%; Activity [4]: Active; Activity [5]: Active; Activity (HepG2 [6]): Non-Toxic; Activity (HepG2 [7]): 11.09%; Activity (HepG2 [8]): 3.12%; Activity (HepG2 [9]): 0.79%; Activity [10]: Toxic; Activity [11]: Toxic; Activity [12]: Toxic; Activity [13]: Toxic
19 | CCCNC(=O)[C@]1(C)CC[C@]2(C)CC[C@]3(C)C4=CC=C5C(=CC(=O)C(O)=C5C)[C@]4(C)CC[C@@]3(C)[C@@H]2C1 | 270 | Active | – | –
20 | COC(=O)[C@]1(C)CC[C@]2(C)CC[C@]3(C)C4=CCc5c(cc(O)c(OC)c5C)[C@]4(C)CC[C@@]3(C)[C@@H]2C1 | – | – | Not Active | –
21 | COC(=O)[C@]1(C)CC[C@]2(C)CC[C@]3(C)C4=CC=C5C(=CC(=O)C(O)=C5C)[C@]4(C)CC[C@@]3(C)[C@@H]2C1 [PRISTIMERIN] | 960 | Active | – | –
22 | CC1=C(O)C(=O)C=C2C1=CC=C1[C@@]2(C)CC[C@@]2(C)[C@@H]3C[C@](C)(C(=O)F)CC[C@]3(C)CC[C@]12C | 720 | Active | – | –
23 | CNC(=O)[C@]1(C)CC[C@]2(C)CC[C@]3(C)C4=CC=C5C(=CC(=O)C(O)=C5C)[C@]4(C)CC[C@@]3(C)[C@@H]2C1 | 800 | Active | – | –
24 | Cc1c(O)c(O)cc2c1[C@H](C)C=C1[C@@]2(C)CC[C@@]2(C)[C@@H]3C[C@](C)(C(=O)O)CC[C@]3(C)CC[C@]12C | – | inactive | Not Active | –
25 | CC1=C(O)C(=O)C=C2C1=CC=C1[C@@]2(C)CC[C@@]2(C)[C@@H]3C[C@](C)(C(=O)O)CC[C@]3(C)CC[C@]12C [CELASTROL] | – | Active | – | viability at 10 h, 2 µM [3]: 62.9%; Activity [4]: Active; Activity [5]: Active; Activity (HepG2 [6]): Toxic; Activity (HepG2 [7]): 24.98%; Activity (HepG2 [8]): 10.34%; Activity (HepG2 [9]): 1.75%; Activity [10]: Toxic; mortality at 72 h, 0.5 µM [14]: 100%; mortality at 24 h, 0.125 µM [15]: 90%; Activity [13]: Toxic
